Where two headings read alike, the source gives them in different places.
Test system: East Asian patients with advanced nonhematologic malignancies
Assay type: in vivo, human
Method in brief: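 AEs were graded by NCI CTCAE v4.03 in all patients receiving ≥ 1 oral dose, given once daily or once weekly in 28-day cycles for up to 12 months. Follow-up lasted 30 days after the last dose. Entry required ECOG 0–1, fasting glucose ≤ 130 mg/dL and triglycerides ≤ 300 mg/dL. Summaries were descriptive.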

[1] = QD dose escalation 2 mg (n = 3)
[2] = QD dose escalation 3 mg (n = 6)
[3] = QD dose escalation 4 mg (n = 7)
[4] = QD dose escalation + expansion 3 mg (n = 12)

CC(C)n1nc(-c2ccc3oc(N)nc3c2)c2c(N)ncnc21 [sapanisertib]
Tolerability (East Asian patients, QD and QW): generally well-tolerated
AE decreased appetite (QD arm): 50%
AE nausea (QD arm): 50%
Treatment-related AE decreased appetite (QD arm): 45%
Treatment-related AE nausea (QD arm): 50%
Discontinued treatment due to AEs (QD arm (myocardial infarction, diarrhea and gastrointestinal inflammation, rash maculo-papular)): three
AEs resulting in discontinuation [1]: 1 (33) n (%)
AEs resulting in dose interruption [1]: 1 (33) n (%)
AEs resulting in dose reduction [1]: 0 n (%)
Any AE [1]: 3 (100) n (%)
Any grade ≥ 3 AE [1]: 1 (33) n (%)
On-study deaths [1]: 0 n (%)
SAEs [1]: 0 n (%)
Treatment-related AE [1]: 3 (100) n (%)
Treatment-related SAEs [1]: 0 n (%)
Treatment-related grade ≥ 3 AE [1]: 1 (33) n (%)
AEs resulting in discontinuation [2]: 0 n (%)
AEs resulting in dose interruption [2]: 5 (83) n (%)
AEs resulting in dose reduction [2]: 0 n (%)
Any AE [2]: 6 (100) n (%)
Any grade ≥ 3 AE [2]: 2 (33) n (%)
On-study deaths [2]: 0 n (%)
SAEs [2]: 2 (33) n (%)
Treatment-related AE [2]: 6 (100) n (%)
Treatment-related SAEs [2]: 0 n (%)
Treatment-related grade ≥ 3 AE [2]: 0 n (%)
AEs resulting in discontinuation [3]: 2 (29) n (%)
AEs resulting in dose interruption [3]: 6 (86) n (%)
AEs resulting in dose reduction [3]: 3 (43) n (%)
Any AE [3]: 7 (100) n (%)
Any grade ≥ 3 AE [3]: 6 (86) n (%)
On-study deaths [3]: 0 n (%)
SAEs [3]: 3 (43) n (%)
Treatment-related AE [3]: 7 (100) n (%)
Treatment-related SAEs [3]: 2 (29) n (%)
Treatment-related grade ≥ 3 AE [3]: 6 (86) n (%)
AEs resulting in discontinuation [4]: 0 n (%)
AEs resulting in dose interruption [4]: 8 (67) n (%)
AEs resulting in dose reduction [4]: 1 (8) n (%)
Any AE [4]: 12 (100) n (%)
Any grade ≥ 3 AE [4]: 7 (58) n (%)
On-study deaths [4]: 0 n (%)
SAEs [4]: 3 (25) n (%)
Treatment-related AE [4]: 12 (100) n (%)
Treatment-related SAEs [4]: 0 n (%)
Treatment-related grade ≥ 3 AE [4]: 3 (25) n (%)
AEs resulting in discontinuation (QD dose expansion 3 mg (n = 6)): 0 n (%)
AEs resulting in dose interruption (QD dose expansion 3 mg (n = 6)): 3 (50) n (%)
AEs resulting in dose reduction (QD dose expansion 3 mg (n = 6)): 1 (17) n (%)
Any AE (QD dose expansion 3 mg (n = 6)): 6 (100) n (%)
Any grade ≥ 3 AE (QD dose expansion 3 mg (n = 6)): 5 (83) n (%)
On-study deaths (QD dose expansion 3 mg (n = 6)): 0 n (%)
SAEs (QD dose expansion 3 mg (n = 6)): 1 (17) n (%)
Treatment-related AE (QD dose expansion 3 mg (n = 6)): 6 (100) n (%)
Treatment-related SAEs (QD dose expansion 3 mg (n = 6)): 0 n (%)
Treatment-related grade ≥ 3 AE (QD dose expansion 3 mg (n = 6)): 3 (50) n (%)
AE by preferred term: Abdominal pain (QD dosing n = 22): 3 (14) n (%)
AE by preferred term: Alanine aminotransferase increased (QD dosing n = 22): 4 (18) n (%)
AE by preferred term: Anemia (QD dosing n = 22): 5 (23) n (%)
AE by preferred term: Aspartate aminotransferase increased (QD dosing n = 22): 6 (27) n (%)
AE by preferred term: Constipation (QD dosing n = 22): 4 (18) n (%)
AE by preferred term: Decreased appetite (QD dosing n = 22): 11 (50) n (%)
AE by preferred term: Diarrhea (QD dosing n = 22): 2 (9) n (%)
AE by preferred term: Erythema (QD dosing n = 22): 2 (9) n (%)
AE by preferred term: Erythema multiforme (QD dosing n = 22): 2 (9) n (%)
AE by preferred term: Fatigue (QD dosing n = 22): 7 (32) n (%)
AE by preferred term: Gamma-glutamyltransferase increased (QD dosing n = 22): 2 (9) n (%)
AE by preferred term: Gastrointestinal inflammation (QD dosing n = 22): 2 (9) n (%)
AE by preferred term: Headache (QD dosing n = 22): 2 (9) n (%)
AE by preferred term: Hyperglycemia (QD dosing n = 22): 9 (41) n (%)
AE by preferred term: Hypokalemia (QD dosing n = 22): 3 (14) n (%)
AE by preferred term: Lymphocyte count decreased (QD dosing n = 22): 4 (18) n (%)
AE by preferred term: Nausea (QD dosing n = 22): 11 (50) n (%)
AE by preferred term: Neutrophil count decreased (QD dosing n = 22): 2 (9) n (%)
AE by preferred term: Platelet count decreased (QD dosing n = 22): 6 (27) n (%)
AE by preferred term: Pruritus (QD dosing n = 22): 2 (9) n (%)
AE by preferred term: Pyrexia (QD dosing n = 22): 4 (18) n (%)
AE by preferred term: Rash erythematous (QD dosing n = 22): 2 (9) n (%)
AE by preferred term: Rash maculo-papular (QD dosing n = 22): 5 (23) n (%)
AE by preferred term: Rash pustular (QD dosing n = 22): 2 (9) n (%)
AE by preferred term: Stomatitis (QD dosing n = 22): 14 (64) n (%)
AE by preferred term: Urticaria (QD dosing n = 22): 3 (14) n (%)
AE by preferred term: Vomiting (QD dosing n = 22): 5 (23) n (%)
AE by preferred term: Weight decreased (QD dosing n = 22): 7 (32) n (%)
AE by preferred term: White blood cell count decreased (QD dosing n = 22): 4 (18) n (%)
Grade ≥ 3 AE: Acute myocardial infarction (QD dosing n = 22): 1 (5) n (%)
Grade ≥ 3 AE: Aspartate aminotransferase increased (QD dosing n = 22): 1 (5) n (%)
Grade ≥ 3 AE: Blood creatine phosphokinase increased (QD dosing n = 22): 1 (5) n (%)
Grade ≥ 3 AE: Decreased appetite (QD dosing n = 22): 1 (5) n (%)
Grade ≥ 3 AE: Diarrhea (QD dosing n = 22): 1 (5) n (%)
Grade ≥ 3 AE: Gamma-glutamyltransferase increased (QD dosing n = 22): 1 (5) n (%)
Grade ≥ 3 AE: Gastrointestinal inflammation (QD dosing n = 22): 1 (5) n (%)
Grade ≥ 3 AE: Genital herpes (QD dosing n = 22): 1 (5) n (%)
Grade ≥ 3 AE: Gingivitis (QD dosing n = 22): 1 (5) n (%)
Grade ≥ 3 AE: Jaundice cholestatic (QD dosing n = 22): 1 (5) n (%)
Grade ≥ 3 AE: Lymphocyte count decreased (QD dosing n = 22): 2 (9) n (%)
Grade ≥ 3 AE: Nausea (QD dosing n = 22): 2 (9) n (%)
Grade ≥ 3 AE: Neutrophil count decreased (QD dosing n = 22): 1 (5) n (%)
Grade ≥ 3 AE: Platelet count decreased (QD dosing n = 22): 1 (5) n (%)
Grade ≥ 3 AE: Post herpetic neuralgia (QD dosing n = 22): 1 (5) n (%)
Grade ≥ 3 AE: Pruritus (QD dosing n = 22): 1 (5) n (%)
Grade ≥ 3 AE: Rash maculo-papular (QD dosing n = 22): 2 (9) n (%)
Grade ≥ 3 AE: Rash pustular (QD dosing n = 22): 1 (5) n (%)
Grade ≥ 3 AE: Renal impairment (QD dosing n = 22): 1 (5) n (%)
Grade ≥ 3 AE: Sepsis (QD dosing n = 22): 1 (5) n (%)
Grade ≥ 3 AE: Stomatitis (QD dosing n = 22): 2 (9) n (%)
Grade ≥ 3 AE: Urticaria (QD dosing n = 22): 1 (5) n (%)
Grade ≥ 3 AE: White blood cell count decreased (QD dosing n = 22): 1 (5) n (%)
Patients with ≥ 1 grade 3 or higher AE (QD dosing n = 22): 14 (64) n (%)
AEs resulting in discontinuation (QD total (n = 22)): 3 (14) n (%)
AEs resulting in dose interruption (QD total (n = 22)): 15 (68) n (%)
AEs resulting in dose reduction (QD total (n = 22)): 4 (18) n (%)
Any AE (QD total (n = 22)): 22 (100) n (%)
Any grade ≥ 3 AE (QD total (n = 22)): 14 (64) n (%)
On-study deaths (QD total (n = 22)): 0 n (%)
SAEs (QD total (n = 22)): 6 (27) n (%)
Treatment-related AE (QD total (n = 22)): 22 (100) n (%)
Treatment-related SAEs (QD total (n = 22)): 2 (9) n (%)
Treatment-related grade ≥ 3 AE (QD total (n = 22)): 10 (45) n (%)
AE alanine aminotransferase increased (QW arm): 50%
AE aspartate aminotransferase increased (QW arm): 50%
AE blood alkaline phosphatase increased (QW arm): 67%
AE decreased appetite (QW arm): 50%
AE hyperglycemia (QW arm): 67%
AE nausea (QW arm): 100%
AE stomatitis (QW arm): 33%
AE weight decreased (QW arm): 50%

Reference: PMC8994735 (Targeted Oncology, 2021)
